Data from ChEMBL document CHEMBL1128471, “Reversible inhibitors of the gastric (H+/K+)-ATPase. 4. Identification of an inhibitor with an intermediate duration of action” (J Med Chem, 1995).

Legend:
[1] = target: Potassium-transporting ATPase (Sus scrofa, UniProt P19156); assay: Inhibition of K+ -stimulated gastric ATPase activity was measured using lyophilized gastric vesicles at pH 7; type: tissue-based, Stomach
Method in brief: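 K+-stimulated ATPase activity was measured in lyophilized (permeabilized) gastric vesicles at pH 7. The value is an IC50, or percent inhibition at the stated concentration where no IC50 could be determined.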

[2] = test system: Canis familiaris; assay: Mean percent peak inhibition of histamine-stimulated gastric acid secretion in the heidenhain pouch dog following a single dose of 1 umol/kg through iv administration.; type: functional; conditions: Canis lupus familiaris, Stomach
[3] = test system: Canis familiaris; assay: Mean percent peak inhibition of histamine-stimulated gastric acid secretion in the heidenhain pouch dog following a single dose of 4 umol/kg through oral administration.; type: functional; conditions: Canis lupus familiaris, Stomach
[4] = target: T1, Potassium-transporting ATPase (Rattus norvegicus) (UniProt P09626+P18598); assay: Inhibition of pentagastrin-stimulated gastric acid secretion in the anesthetized rat after iv administration; type: functional, organism-based; conditions: Stomach
Method in brief: (§1)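 Anesthetized, lumen-perfused rats were given pentagastrin to stimulate gastric acid secretion, and compounds were given iv. The value is an ED50 (µmol/kg iv) with 95% confidence limits, or percent inhibition ± SEM at a single 10 µmol/kg iv dose.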

[5] = target: T1, Potassium-transporting ATPase (Rattus norvegicus); assay: Inhibition of pentagastrin-stimulated gastric acid secretion at a single dose of 10 umol/kg.; type: functional; conditions: Stomach; method in brief: as §1

Chain of Potassium-transporting ATPase (P18434 whole entry): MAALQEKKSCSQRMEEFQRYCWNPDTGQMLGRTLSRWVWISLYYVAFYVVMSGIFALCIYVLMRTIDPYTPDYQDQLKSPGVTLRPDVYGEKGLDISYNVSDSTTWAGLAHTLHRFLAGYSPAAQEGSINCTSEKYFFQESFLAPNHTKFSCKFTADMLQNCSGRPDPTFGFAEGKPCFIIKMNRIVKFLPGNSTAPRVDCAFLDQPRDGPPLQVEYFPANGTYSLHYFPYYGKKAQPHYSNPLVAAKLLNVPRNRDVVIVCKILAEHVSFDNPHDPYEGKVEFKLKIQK
Chain of Potassium-transporting ATPase (P19156 whole entry): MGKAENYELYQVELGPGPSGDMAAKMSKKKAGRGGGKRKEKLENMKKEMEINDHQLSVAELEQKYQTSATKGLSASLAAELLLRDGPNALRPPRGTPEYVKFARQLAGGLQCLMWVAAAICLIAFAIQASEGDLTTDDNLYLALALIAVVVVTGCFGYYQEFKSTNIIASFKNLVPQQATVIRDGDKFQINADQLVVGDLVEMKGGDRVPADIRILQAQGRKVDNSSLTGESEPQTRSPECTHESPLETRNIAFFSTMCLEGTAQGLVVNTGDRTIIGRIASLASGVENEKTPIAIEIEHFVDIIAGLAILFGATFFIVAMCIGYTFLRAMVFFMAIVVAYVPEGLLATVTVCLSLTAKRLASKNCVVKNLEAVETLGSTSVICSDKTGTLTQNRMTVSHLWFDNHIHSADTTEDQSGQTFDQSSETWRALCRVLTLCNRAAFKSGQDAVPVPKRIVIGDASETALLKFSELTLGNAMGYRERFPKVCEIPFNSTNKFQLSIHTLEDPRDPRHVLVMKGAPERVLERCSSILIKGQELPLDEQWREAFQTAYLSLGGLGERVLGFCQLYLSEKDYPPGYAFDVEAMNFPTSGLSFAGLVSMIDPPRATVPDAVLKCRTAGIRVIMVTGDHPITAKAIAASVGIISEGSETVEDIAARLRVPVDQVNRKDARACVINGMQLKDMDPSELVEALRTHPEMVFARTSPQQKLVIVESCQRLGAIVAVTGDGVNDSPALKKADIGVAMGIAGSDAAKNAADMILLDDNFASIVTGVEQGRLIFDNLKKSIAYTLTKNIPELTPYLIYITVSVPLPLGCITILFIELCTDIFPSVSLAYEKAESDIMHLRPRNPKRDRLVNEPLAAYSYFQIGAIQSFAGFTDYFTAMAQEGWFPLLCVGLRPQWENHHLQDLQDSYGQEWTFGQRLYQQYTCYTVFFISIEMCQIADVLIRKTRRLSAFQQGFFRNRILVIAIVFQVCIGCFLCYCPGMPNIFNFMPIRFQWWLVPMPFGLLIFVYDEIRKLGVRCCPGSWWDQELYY

## CCC(=O)c1cnc2c(OCCO)cccc2c1Nc1ccc(F)cc1C
[1]
  IC50: 2 µM
[2]
  inhibition in vivo at 1 µmol/kg: 58%
[3]
  inhibition in vivo at 4 µmol/kg: 72%
[4]
  ED50: 2.85 µmol/kg

## CCCC(=O)c1cnc2c(OCCOCCOCCO)cccc2c1Nc1ccccc1C
[2]
  inhibition in vivo at 1 µmol/kg: 20%
[3]
  inhibition in vivo at 4 µmol/kg: 78%

## CCCC(=O)c1cnc2c(Oc3cnccn3)cccc2c1Nc1ccccc1C
[1]
  IC50: 2 µM
[2]
  inhibition in vivo at 1 µmol/kg: 49%
[3]
  inhibition in vivo at 4 µmol/kg: 43%
[4]
  ED50: 2.9 µmol/kg

## CCCC(=O)c1cnc2c(CO)cccc2c1Nc1ccccc1C
[2]
  inhibition in vivo at 1 µmol/kg: 39%
[3]
  inhibition in vivo at 4 µmol/kg: 56%
[4]
  ED50: 1.72 µmol/kg

## CCCC(=O)c1cnc2c(C(C)O)cccc2c1Nc1ccc(O)cc1C (configuration not stated)
[1]
  IC50: 0.061 µM
[2]
  inhibition in vivo at 1 µmol/kg: 30%
[4]
  ED50: 2.74 µmol/kg

## CCCC(=O)c1cnc2c(OCCOCCO)cccc2c1Nc1ccccc1C
[2]
  inhibition in vivo at 1 µmol/kg: 52%
[4]
  ED50: 1.89 µmol/kg

## Cc1cc(F)ccc1Nc1c(C(=O)C(C)C)cnc2c(OCCO)cccc12
[1]
  IC50: 1.6 µM
[2]
  inhibition in vivo at 1 µmol/kg: 66%
[3]
  inhibition in vivo at 4 µmol/kg: 75%
[4]
  ED50: 4.2 µmol/kg

## CCCC(=O)c1cnc2c(OC)cccc2c1Nc1c(C)cccc1C
[1]
  IC50: 1.6 µM
[2]
  inhibition in vivo at 1 µmol/kg: 62%
[3]
  inhibition in vivo at 4 µmol/kg: 75%
[4]
  ED50: 5.24 µmol/kg

## CCCC(=O)c1cnc2c(OCCO)cccc2c1Nc1ccccc1C
[2]
  inhibition in vivo at 1 µmol/kg: 64%
[3]
  inhibition in vivo at 4 µmol/kg: 96%
[4]
  ED50: 2.4 µmol/kg

## CCCC(=O)c1cnc2c(C)cccc2c1Nc1c(C)cccc1C
[1]
  IC50: 3.1 µM
[2]
  inhibition in vivo at 1 µmol/kg: 45%
[4]
  ED50: 2.88 µmol/kg

## CCCC(=O)c1cnc2c(OCCOC)cccc2c1Nc1ccccc1C
[2]
  inhibition in vivo at 1 µmol/kg: 51%
[3]
  inhibition in vivo at 4 µmol/kg: 81%
[4]
  ED50: 2.75 µmol/kg

## CCCC(=O)c1cnc2c(OCCO)cccc2c1Nc1ccc(F)cc1C
[2]
  inhibition in vivo at 1 µmol/kg: 44%
[3]
  inhibition in vivo at 4 µmol/kg: 80%
[4]
  ED50: 2.92 µmol/kg

## Cc1cc(O)ccc1Nc1c(C(=O)C(C)C)cnc2c(CO)cccc12
[1]
  IC50: 0.036 µM
[2]
  inhibition in vivo at 1 µmol/kg: 47%
[4]
  ED50: 1.72 µmol/kg

## CCCC(=O)c1cnc2c(OC)cccc2c1Nc1cccc(C)c1C
[1]
  IC50: 1.4 µM
[2]
  inhibition in vivo at 1 µmol/kg: 77%
[3]
  inhibition in vivo at 4 µmol/kg: 67%
[5]
  inhibition: 60%

## CCCC(=O)c1cnc2c(C)cccc2c1Nc1ccccc1C
[1]
  IC50: 3 µM
[2]
  inhibition in vivo at 1 µmol/kg: 38%
[4]
  ED50: 3.12 µmol/kg

## CCCC(=O)c1cnc2c(C)cccc2c1Nc1ccccc1CC
[1]
  IC50: 2.9 µM
[2]
  inhibition in vivo at 1 µmol/kg: 66%
[4]
  ED50: 3.05 µmol/kg

## Cc1cc(F)ccc1Nc1c(C(=O)C(C)C)cnc2c(CO)cccc12
[2]
  inhibition in vivo at 1 µmol/kg: 59%
[3]
  inhibition in vivo at 4 µmol/kg: 42%
[4]
  ED50: 3.57 µmol/kg

## CCCC(=O)c1cnc2c(OC)cccc2c1Nc1ccc(OC(=O)CC)cc1C
[1]
  IC50: 19 µM
[3]
  inhibition in vivo at 4 µmol/kg: 45%

## CCC(=O)c1cnc2c(CO)cccc2c1Nc1ccc(O)cc1C
[1]
  IC50: 0.18 µM
[2]
  inhibition in vivo at 1 µmol/kg: 59%
[3]
  inhibition in vivo at 4 µmol/kg: 24%
[5]
  inhibition: 90%

## CCCC(=O)c1cnc2c(C(=O)OC)cccc2c1Nc1ccccc1C
[1]
  IC50: 0.58 µM
[4]
  ED50: 13.4 µmol/kg

## CCCC(=O)c1cnc2c(C)cccc2c1Nc1ccc(OC)cc1OC
[1]
  IC50: 2.4 µM
[2]
  inhibition in vivo at 1 µmol/kg: 41%
[4]
  ED50: 3.9 µmol/kg

## CCCC(=O)c1cnc2c(OCCCNC(C)=O)cccc2c1Nc1c(C)cccc1C
[1]
  IC50: 1.8 µM
[2]
  inhibition in vivo at 1 µmol/kg: 86%
[3]
  inhibition in vivo at 4 µmol/kg: 40%
[5]
  inhibition: 75%

## CCC(=O)c1cnc2c(CO)cccc2c1Nc1ccccc1C
[1]
  IC50: 0.38 µM
[2]
  inhibition in vivo at 1 µmol/kg: 83%
[3]
  inhibition in vivo at 4 µmol/kg: 35%
[5]
  inhibition: 74%

## CCCC(=O)c1cnc2c(OC)cccc2c1Nc1ccc(OC)cc1C
[1]
  IC50: 1.27 µM
[2]
  inhibition in vivo at 1 µmol/kg: 71%
[4]
  ED50: 7.61 µmol/kg

## CCCC(=O)c1cnc2c(CO)cccc2c1Nc1ccc(O)cc1C
[2]
  inhibition in vivo at 1 µmol/kg: 64%
[3]
  inhibition in vivo at 4 µmol/kg: 29%
[4]
  ED50: 2.09 µmol/kg

## CCCC(=O)c1cnc2c(CCCO)cccc2c1Nc1ccccc1C
[1]
  IC50: 2.6 µM
[3]
  inhibition in vivo at 4 µmol/kg: 48%
[5]
  inhibition: 63%
